Results reported in paper PMC7004521 (Cancer Science, 2019).

Test: Adverse events suspected to be study drug related, phase 1 study
Format: in vivo, human
Details: drug-related
Outline: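 Adult patients with advanced solid tumours and confirmed MET dysregulation took oral capsules twice daily from 100 up to 600 mg in escalation, or 400 mg bid tablets, in 28-day cycles. Expansion was 600 mg bid capsules, with a switch to 400 mg bid tablets allowed. Patients were included if they had ≥1 dose and ≥1 valid post-baseline safety assessment. Events were graded by CTCAE v4.0.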

[1] = escalation 400 mg bid tablet n=5

In the case of `CNC(=O)c1ccc(-c2cnc3ncc(Cc4ccc5ncccc5c4)n3n2)cc1F` [capmatinib], the “Decreased appetite, all grades” value [1] was 0 n (%), the “Decreased appetite, grade 3/4” value [1] was 0 n (%) and the “Diarrhea, all grades” value [1] was 1 (20) n (%). For the same compound, the “Diarrhea, grade 3/4” value [1] was 0 n (%), the “Dizziness, all grades” value [1] was 1 (20) n (%) and the “Dizziness, grade 3/4” value [1] was 0 n (%). For the same compound, the “Dyspepsia, all grades” value [1] was 0 n (%), the “Dyspepsia, grade 3/4” value [1] was 0 n (%) and the “Fatigue, all grades” value [1] was 1 (20) n (%). The “Fatigue, grade 3/4” value [1] was 0 n (%), the “Headache, all grades” value [1] was 0 n (%) and the “Headache, grade 3/4” value [1] was 0 n (%). For the same compound, the “Hypoalbuminemia, all grades” value [1] was 2 (40) n (%), the “Hypoalbuminemia, grade 3/4” value [1] was 0 n (%) and the “Hypophagia, all grades” value [1] was 0 n (%). For the same compound, the “Hypophagia, grade 3/4” value [1] was 0 n (%), the “Lipase increased, all grades” value [1] was 0 n (%) and the “Lipase increased, grade 3/4” value [1] was 0 n (%). For the same compound, the “Maculo‐papular rash, all grades” value [1] was 0 n (%), the “Maculo‐papular rash, grade 3/4” value [1] was 0 n (%) and the “Myalgia, all grades” value [1] was 0 n (%). The “Myalgia, grade 3/4” value [1] was 0 n (%), the “Nausea, all grades” value [1] was 2 (40) n (%) and the “Nausea, grade 3/4” value [1] was 0 n (%). For the same compound, the “Odynophagia, all grades” value [1] was 1 (20) n (%), the “Odynophagia, grade 3/4” value [1] was 0 n (%) and the “Peripheral edema, all grades” value [1] was 2 (40) n (%). For the same compound, the “Peripheral edema, grade 3/4” value [1] was 0 n (%), the “Pyrexia, all grades” value [1] was 0 n (%) and the “Pyrexia, grade 3/4” value [1] was 0 n (%). For the same compound, the “Stomatitis, all grades” value [1] was 1 (20) n (%), the “Stomatitis, grade 3/4” value [1] was 0 n (%) and the “Thrombocytopenia, all grades” value [1] was 0 n (%). The “Thrombocytopenia, grade 3/4” value [1] was 0 n (%), the “Total protein decreased, all grades” value [1] was 0 n (%) and the “Total protein decreased, grade 3/4” value [1] was 0 n (%). The “Upper abdominal pain, all grades” value [1] was 1 (20) n (%), the “Upper abdominal pain, grade 3/4” value [1] was 0 n (%) and the “Vomiting, all grades” value [1] was 1 (20) n (%). The “Vomiting, grade 3/4” value [1] was 0 n (%), the “ALT increased, all grades” value (escalation 450 mg bid n=9) was 1 (11) n (%) and the “ALT increased, grade 3/4” value (escalation 450 mg bid n=9) was 1 (11) n (%). The “AST increased, all grades” value (escalation 450 mg bid n=9) was 1 (11) n (%), the “AST increased, grade 3/4” value (escalation 450 mg bid n=9) was 1 (11) n (%) and the “Amylase increased, all grades” value (escalation 450 mg bid n=9) was 0 n (%). The “Amylase increased, grade 3/4” value (escalation 450 mg bid n=9) was 0 n (%), the “Asthenia, all grades” value (escalation 450 mg bid n=9) was 1 (11) n (%) and the “Asthenia, grade 3/4” value (escalation 450 mg bid n=9) was 0 n (%). The “Blood bilirubin increased, all grades” value (escalation 450 mg bid n=9) was 0 n (%), the “Blood bilirubin increased, grade 3/4” value (escalation 450 mg bid n=9) was 0 n (%) and the “Blood creatinine increased, all grades” value (escalation 450 mg bid n=9) was 0 n (%). For the same compound, the “Blood creatinine increased, grade 3/4” value (escalation 450 mg bid n=9) was 0 n (%), the “Constipation, all grades” value (escalation 450 mg bid n=9) was 0 n (%) and the “Constipation, grade 3/4” value (escalation 450 mg bid n=9) was 0 n (%). The “Decreased appetite, all grades” value (escalation 450 mg bid n=9) was 3 (33) n (%), the “Decreased appetite, grade 3/4” value (escalation 450 mg bid n=9) was 0 n (%) and the “Diarrhea, all grades” value (escalation 450 mg bid n=9) was 0 n (%). The “Diarrhea, grade 3/4” value (escalation 450 mg bid n=9) was 0 n (%), the “Dizziness, all grades” value (escalation 450 mg bid n=9) was 0 n (%) and the “Dizziness, grade 3/4” value (escalation 450 mg bid n=9) was 0 n (%). For the same compound, the “Dyspepsia, all grades” value (escalation 450 mg bid n=9) was 0 n (%), the “Dyspepsia, grade 3/4” value (escalation 450 mg bid n=9) was 0 n (%) and the “Fatigue, all grades” value (escalation 450 mg bid n=9) was 3 (33) n (%). For the same compound, the “Fatigue, grade 3/4” value (escalation 450 mg bid n=9) was 1 (11) n (%), the “Headache, all grades” value (escalation 450 mg bid n=9) was 1 (11) n (%) and the “Headache, grade 3/4” value (escalation 450 mg bid n=9) was 0 n (%). For the same compound, the “Hypoalbuminemia, all grades” value (escalation 450 mg bid n=9) was 0 n (%), the “Hypoalbuminemia, grade 3/4” value (escalation 450 mg bid n=9) was 0 n (%) and the “Hypophagia, all grades” value (escalation 450 mg bid n=9) was 0 n (%). The “Hypophagia, grade 3/4” value (escalation 450 mg bid n=9) was 0 n (%), the “Lipase increased, all grades” value (escalation 450 mg bid n=9) was 0 n (%) and the “Lipase increased, grade 3/4” value (escalation 450 mg bid n=9) was 0 n (%). For the same compound, the “Maculo‐papular rash, all grades” value (escalation 450 mg bid n=9) was 1 (11) n (%), the “Maculo‐papular rash, grade 3/4” value (escalation 450 mg bid n=9) was 0 n (%) and the “Myalgia, all grades” value (escalation 450 mg bid n=9) was 0 n (%). The “Myalgia, grade 3/4” value (escalation 450 mg bid n=9) was 0 n (%), the “Nausea, all grades” value (escalation 450 mg bid n=9) was 4 (44) n (%) and the “Nausea, grade 3/4” value (escalation 450 mg bid n=9) was 0 n (%). The “Odynophagia, all grades” value (escalation 450 mg bid n=9) was 0 n (%), the “Odynophagia, grade 3/4” value (escalation 450 mg bid n=9) was 0 n (%) and the “Peripheral edema, all grades” value (escalation 450 mg bid n=9) was 2 (22) n (%). For the same compound, the “Peripheral edema, grade 3/4” value (escalation 450 mg bid n=9) was 0 n (%), the “Pyrexia, all grades” value (escalation 450 mg bid n=9) was 1 (11) n (%) and the “Pyrexia, grade 3/4” value (escalation 450 mg bid n=9) was 0 n (%). For the same compound, the “Stomatitis, all grades” value (escalation 450 mg bid n=9) was 0 n (%), the “Stomatitis, grade 3/4” value (escalation 450 mg bid n=9) was 0 n (%) and the “Thrombocytopenia, all grades” value (escalation 450 mg bid n=9) was 0 n (%). The “Thrombocytopenia, grade 3/4” value (escalation 450 mg bid n=9) was 0 n (%), the “Total protein decreased, all grades” value (escalation 450 mg bid n=9) was 0 n (%) and the “Total protein decreased, grade 3/4” value (escalation 450 mg bid n=9) was 0 n (%). For the same compound, the “Upper abdominal pain, all grades” value (escalation 450 mg bid n=9) was 0 n (%), the “Upper abdominal pain, grade 3/4” value (escalation 450 mg bid n=9) was 0 n (%) and the “Vomiting, all grades” value (escalation 450 mg bid n=9) was 3 (33) n (%). The “Vomiting, grade 3/4” value (escalation 450 mg bid n=9) was 0 n (%), the “ALT increased, all grades” value (escalation 600 mg bid n=8) was 1 (13) n (%) and the “ALT increased, grade 3/4” value (escalation 600 mg bid n=8) was 1 (13) n (%). The “AST increased, all grades” value (escalation 600 mg bid n=8) was 2 (25) n (%), the “Amylase increased, all grades” value (escalation 600 mg bid n=8) was 0 n (%) and the “Amylase increased, grade 3/4” value (escalation 600 mg bid n=8) was 0 n (%). The “Asthenia, all grades” value (escalation 600 mg bid n=8) was 0 n (%), the “Asthenia, grade 3/4” value (escalation 600 mg bid n=8) was 0 n (%) and the “Blood bilirubin increased, all grades” value (escalation 600 mg bid n=8) was 1 (13) n (%). The “Blood bilirubin increased, grade 3/4” value (escalation 600 mg bid n=8) was 0 n (%), the “Blood creatinine increased, all grades” value (escalation 600 mg bid n=8) was 0 n (%) and the “Blood creatinine increased, grade 3/4” value (escalation 600 mg bid n=8) was 0 n (%). For the same compound, the “Constipation, all grades” value (escalation 600 mg bid n=8) was 0 n (%), the “Constipation, grade 3/4” value (escalation 600 mg bid n=8) was 0 n (%) and the “Decreased appetite, all grades” value (escalation 600 mg bid n=8) was 3 (38) n (%). For the same compound, the “Decreased appetite, grade 3/4” value (escalation 600 mg bid n=8) was 0 n (%), the “Diarrhea, all grades” value (escalation 600 mg bid n=8) was 2 (25) n (%) and the “Diarrhea, grade 3/4” value (escalation 600 mg bid n=8) was 0 n (%). For the same compound, the “Dizziness, all grades” value (escalation 600 mg bid n=8) was 0 n (%), the “Dizziness, grade 3/4” value (escalation 600 mg bid n=8) was 0 n (%) and the “Dyspepsia, all grades” value (escalation 600 mg bid n=8) was 1 (13) n (%). For the same compound, the “Dyspepsia, grade 3/4” value (escalation 600 mg bid n=8) was 0 n (%), the “Fatigue, all grades” value (escalation 600 mg bid n=8) was 3 (38) n (%) and the “Fatigue, grade 3/4” value (escalation 600 mg bid n=8) was 0 n (%). The “Headache, all grades” value (escalation 600 mg bid n=8) was 0 n (%), the “Headache, grade 3/4” value (escalation 600 mg bid n=8) was 0 n (%) and the “Hypoalbuminemia, all grades” value (escalation 600 mg bid n=8) was 1 (13) n (%).
